Assay results reported in ChEMBL document CHEMBL1156176, “Total synthesis, antiprotozoal and cytotoxicity activities of rhuschalcone VI and analogs” (Bioorg Med Chem, 2010).
≈ marks a conversion by molar mass, not a printed value.

Key:
[1] = Cytotoxicity against BHK cells at 100 ug/ml after 48 hrs by MTT assay; type: cell-based, Mesocricetus auratus; settings: hamster; for Activity: bhk, 48 h
Method in brief: (§1)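 BHK cells (DMEM/F10 1:1, 10% fetal calf serum, penicillin/streptomycin, 37 °C/5% CO2) at 1 × 10^5/mL, adhered overnight, exposed 48 h to serial dilutions (0.0001–100 µg/mL in figure). MTT for 4 h, DMSO solubilisation, A570; survival vs untreated cells; CC50 from triplicate means ± SD.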

Parabodo caudatus [2] = assay: Antiprotozoal activity against Bodo caudatus hrs by MTT assay; type: functional, organism-based; settings: TDE = time-dependent effect
Method in brief: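 B. caudatus adjusted to 1 × 10^5/mL in growth medium with penicillin/streptomycin/kanamycin, exposed 48 h at 37 °C/5% CO2 to serial dilutions (0.0001–1000 µg/mL final). MTT added for further 4 h, crystals dissolved in DMSO, absorbance 570 nm. LC50 (50% lethal concentration) from mean ± SD of triplicates.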

Parabodo caudatus [3] = assay: Antiprotozoal activity against Bodo caudatus after 48 hrs by MTT assay; type: functional
Method in brief: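 B. caudatus from culture in cereal grass medium diluted 1:1 with water plus E. coli DH5a, kept at 30 °C; adjusted to 1 × 10^5/mL with penicillin, streptomycin and kanamycin added; exposed 48 h to serial dilutions (final 0.0001–1000 µg/mL) at 37 °C/5% CO2; MTT added for 4 h, crystals dissolved in DMSO, A570 read; LC50 from triplicate determinations.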

Parabodo caudatus [4] = assay: Antiprotozoal activity against Bodo caudatus at 0.6 mg/ml after 24 hrs by MTT assay; type: functional
Method in brief: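 Bodo caudatus (maintained at 30 °C in cereal grass medium diluted 1:1 with water, fed E. coli DH5α, subcultured every 7–12 days); 10,000 protozoa per well with penicillin/streptomycin/kanamycin, exposed 24 h to 0.6 mg/mL final; CuSO4 at same concentration as positive control, 8% DMSO solvent control. MTT added, 2 h, DMSO-dissolved, A570 viability; triplicates; inhibition vs controls.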

[5] = Cytotoxicity against BHK cells after 48 hrs by MTT assay; type: cell-based, Mesocricetus auratus; settings: hamster; method in brief: as §1

Compound	Activity [1]	Activity (Parabodo caudatus [2])	LC50 (Parabodo caudatus [3]) [mg/L]	Activity (Parabodo caudatus [4]) [%]	CC50 at 48 h [5] [mg/L]	CC50 at 48 h ([1]; BHK cells) [mg/L]
COc1cc(O)c(C(=O)/C=C/c2ccc(O)cc2)cc1-c1cc(/C=C/C(=O)c2ccc(O)cc2O)ccc1O	Non-toxic	tde	118 (≈ 226 µM)	75	–	–
CC(C)=CCc1c(O)ccc(C(=O)/C=C/c2ccc(O)cc2)c1O [ISOBAVACHALCONE]	–	tde	4.36 (≈ 13.4 µM)	75	86.9 (≈ 268 µM)	–
O=C(/C=C/c1ccc(O)c(-c2cc(C(=O)/C=C/c3ccc(O)cc3)c(O)cc2O)c1)c1ccccc1	Non-toxic	tde	20.6 (≈ 43 µM)	75	–	–
O=C(/C=C/c1ccc(O)c(-c2cc(C(=O)/C=C/c3ccc(O)cc3)c(O)cc2O)c1)c1ccc(O)cc1O [RHUSCHALCONE VI]	–	tde	53.3 (≈ 104 µM)	75	–	97.6 (≈ 191 µM)
